Active and inactive are the calls of the source. No cut-off for these calls is given here.
Tests used:
Cavia porcellus [1] = species on record: Cavia porcellus; assay: Potency expressed as IC50 for the vasorelaxant activity; format: functional
K562 [2] = assay: The efficacy in reverting MDR was evaluated on human erythroleukemia K-562 cell line; format: functional
Method in brief: (§1)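 Doxorubicin-resistant and sensitive K 562 cells in exponential growth were used in pH 7.25 HEPES buffer at 37 °C in quartz cuvettes. Pirarubicin uptake was followed as the fall in fluorescence at 590 nm (ex 480 nm). Steady-state nuclear pirarubicin was measured across a range of inhibitor concentrations. α = (CnRi − CnRo)/(CnS − CnRo); αmax is the maximal α, and [i]0.5 is the concentration giving α = 0.5 (mean ± SEM).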

K562 [3] = assay: Potency that causes a half maximal increase in nuclear concentration of pirarubicin.; format: functional, Homo sapiens
Cavia porcellus [4] = species on record: Cavia porcellus; assay: Potency expressed as EC30 for the negative chronotropic activity; format: functional
Cavia porcellus [5] = species on record: Cavia porcellus; assay: Potency expressed as EC50 for the negative inotropic activity; 'i' means Inactive; format: functional
Cavia porcellus [6] = species on record: Cavia porcellus; assay: Decrease in developed tension of the left atrium of guinea pig expressed as the negative inotropy.; format: functional, Cardiac atrium; set-up: concentration or dose not given beside the values
Method in brief: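 Isolated guinea pig left atrium, electrically driven at 1 Hz. Read-out is the fall in developed tension at 5 × 10^-5 M, given as percent change from control (n = 5-6).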

Cavia porcellus [7] = species on record: Cavia porcellus; assay: Decrease in atrial rate of the right atrium of guinea pig expressed as the negative chronotropy.; set-up: concentration or dose not given beside the values
K562 [8] = assay: Percentage of the dead cells of K-562 cells was determined for the compound; format: ADME, cell-based; details: human
Method in brief: (§2)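 Doxorubicin-resistant K 562 cells were exposed to compound at 1 µM, and viability was scored by trypan blue exclusion. Dead cells above 20% counted as toxic.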

Cavia porcellus [9] = species on record: Cavia porcellus; assay: Percent inhibition of calcium-induced contraction on K+ depolarized guinea pig aortic strip.; format: functional, Aorta; set-up: concentration or dose not given beside the values
Cavia porcellus [10] = species on record: Cavia porcellus; assay: Potency expressed as EC30 for the negative chronotropic activity; 'i' means Inactive; format: functional
Cavia porcellus [11] = species on record: Cavia porcellus; assay: Decrease in developed tension of the right atrium of guinea pig expressed as the negative chronotropy.; format: functional, Cardiac atrium; set-up: scale not given: the % may be the effect or the level left
Method in brief: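 Spontaneously beating isolated guinea pig right atrium. Read-out is the fall in atrial rate at 5 × 10^-5 M (10^-5 M for some compounds), given as percent change from control (n = 7-8).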

Cavia porcellus [12] = species on record: Cavia porcellus; assay: Potency expressed as EC50 for the negative inotropic activity.; format: functional
Cavia porcellus [13] = species on record: Cavia porcellus; assay: Potency expressed as IC50 for the vasorelaxant activity; 'i' means inactive.; format: functional
Cavia porcellus [14] = species on record: Cavia porcellus; assay: Potency expressed as IC50 for the vasorelaxant activity.; format: functional
Cavia porcellus [15] = species on record: Cavia porcellus; assay: Potency expressed as EC30 for the negative chronotropic activity.; format: functional
K562 [16] = assay: Potency that causes half maximal increase in nuclear concentration of pirarubicin; 'i' means Inactive; format: functional, cell-based; details: Homo sapiens; method in brief: as §1
K562 [17] = assay: percentage of the dead cells of K-562 cells was determined for the concentration of 1 uM of the compound.; format: ADME, cell-based; details: human, k562, 1 µM; method in brief: as §2
K562 [18] = assay: The efficacy in reverting MDR was evaluated on erythroleukemia K-562 cell line.; format: functional, Homo sapiens; method in brief: as §1

SMILES | IC50 (Cavia porcellus [1]) | Alpha max (K562 [2]) | Potency (K562 [3]) | EC30 (Cavia porcellus [4]) | EC50 (Cavia porcellus [5]) | Activity (Cavia porcellus [6]) | Activity (Cavia porcellus [7]) | Dead cells (K562 [8]) | Activity (Cavia porcellus [9]) | EC30 (Cavia porcellus [10]) | Activity (Cavia porcellus [11]) | EC50 (Cavia porcellus [12]) | IC50 (Cavia porcellus [13]) | IC50 (Cavia porcellus [14]) | EC30 (Cavia porcellus [15]) | Potency (K562 [16]) | Dead cells (K562 [17]) | Alpha max (K562 [18])
COc1ccc(C(C#N)(CCCNC23CC4CC(CC(C4)C2)C3)C(C)C)cc1OC.Cl (stereo not given) | 7.15 µM | 0.7 | 2 µM | 1.7 µM | Not Active | 45% | 80% | 0% | 81% |  |  |  |  |  |  |  |  | 
COc1ccc(C(C#N)(CCCN(C)Cc2c3ccccc3cc3ccccc23)C(C)C)cc1OC.Cl (stereo not given) |  | 0.5 | 2.5 µM |  |  | 85% |  | 3% | 9% | inactive | 19% | 0.65 µM | Inactive |  |  |  |  | 
COc1ccc(C(C#N)(CC#CCN(C)CC23CC4CC(CC(C4)C2)C3)C(C)C)cc1OC.Cl (stereo not given) |  | 0.8 | 1.3 µM |  |  | 77% | 92% | 0% | 65% |  |  | 1.16 µM |  | 3.42 µM | 0.24 µM |  |  | 
COc1ccc(C(C#N)(CC#CCNCC(c2ccccc2)c2ccccc2)C(C)C)cc1OC.Cl (stereo not given) |  | 0.7 | 0.1 µM |  |  | 61% | 67% | 20% | 54% |  |  | 1.06 µM |  | 4.12 µM | 0.83 µM |  |  | 
COc1ccc(C(C#N)(CCCN(C)C23CC4CC(CC(C4)C2)C3)C(C)C)cc1OC.Cl (stereo not given) |  |  |  |  |  | 80% | 81% |  | 65% |  |  | 3.99 µM |  | 3.8 µM | 0.91 µM | inactive |  | 
C=CCNc1nc(NCC=C)nc(N2CCC(NCCCC(C#N)(c3ccc(OC)c(OC)c3)C(C)C)CC2)n1.Cl (stereo not given) |  | 0.9 | 1.6 µM |  | Not Active | 39% | 87% | 0% | 62% |  |  |  |  | 3.45 µM | 1.75 µM |  |  | 
Cl.N#CC(CCCNCc1c2ccccc2cc2ccccc12)(c1ccccc1)c1ccccc1 |  |  | 0.5 µM |  | Not Active | 48% | 67% |  | 6% |  |  |  | Inactive |  | 0.66 µM |  | 20% | 0.7
Cl.N#CC(CCCNC12CC3CC(CC(C3)C1)C2)(c1ccccc1)c1ccccc1 |  | 0.8 | 0.5 µM |  |  | 80% | 69% | 0% | 55% |  |  | 1.03 µM |  | 3.49 µM | 1.26 µM |  |  | 
